Test [1] has as its target T1, Monoglyceride lipase (Homo sapiens, UniProt Q99685).
T1 sequence (Q99685 whole entry): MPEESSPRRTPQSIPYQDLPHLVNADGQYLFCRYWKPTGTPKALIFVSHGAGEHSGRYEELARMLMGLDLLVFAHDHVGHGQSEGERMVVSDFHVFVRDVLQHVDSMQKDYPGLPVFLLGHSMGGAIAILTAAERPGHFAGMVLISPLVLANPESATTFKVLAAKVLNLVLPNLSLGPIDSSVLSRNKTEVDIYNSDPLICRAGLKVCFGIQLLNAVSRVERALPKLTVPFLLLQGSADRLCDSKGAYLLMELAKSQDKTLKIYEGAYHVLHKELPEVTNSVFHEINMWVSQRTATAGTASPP
In words: Inhibition of MAGL in human U937 cells using 2-OG containing […] as substrate preincubated for 30 mins followed by substrate addition and measured after 15 mins by liquid scintillation spectroscopic method. Type of test: cell-based. The essentials: (§1)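 U937 cell homogenate (100 µg) in 10 mM Tris-HCl, 1 mM EDTA, pH 8, 0.1% fatty acid-free BSA. Compound at 10 µM screening concentration, 30 min at 37 °C. FAAH: 100 nM AEA with 1 nM [³H]AEA tracer. MAGL: 1 µM 2-OG with 1 nM tritiated tracer. Both 15 min at 37 °C, stopped with CHCl₃:MeOH (1:1), aqueous phase counted.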

Test [2] concerns the target T2, Cannabinoid receptor 1 (Homo sapiens, UniProt P21554). Put plainly: Displacement of [3H]-CP55940 from human CB1 receptor expressed in CHO cell membranes after 90 mins. A general note: In a radioligand displacement assay an active substance lowers the binding of a labelled ligand.
For test [3], the target named is T3, Cannabinoid receptor 2 (Homo sapiens, UniProt P34972). Put plainly: Displacement of [3H]-CP55940 from human CB2 receptor expressed in CHO cell membranes after 90 mins. The essentials:
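Membranes expressing hCB1 or hCB2 (stably transfected CHO) in 50 mM Tris-HCl, 2.5 mM EDTA, 5 mM MgCl₂, 0.5% fatty acid-free BSA, pH 7.4. Nonspecific binding with 10 µM […]. GF/B filtration, radioactivity counted, Ki derived. Mean ± SD, at least 3 experiments in triplicate.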

For test [4], the species on record is Homo sapiens. In words: Selectivity ratio of Ki for human CB1 receptor to Ki for human CB2 receptor. The essentials: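 Membranes expressing hCB1 or hCB2 (stably transfected CHO) in 50 mM Tris-HCl, 2.5 mM EDTA, 5 mM MgCl₂, 0.5% fatty acid-free BSA, pH 7.4. Incubated with compound and 0.5 nM [³H]CP55,940 for 90 min at 30 °C. Nonspecific binding with 10 µM […]. GF/B filtration, radioactivity counted, Ki derived. Mean ± SD, at least 3 experiments in triplicate.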

The target in test [5] is T2, Cannabinoid receptor 1. In words: Agonist activity at human CB1 receptor expressed in CHO cell membranes after 90 mins by [35S]GTPgammaS binding assay. Type of test: functional, cell-based. A general note: Binding of GTPγS marks nucleotide exchange on a G protein.
Test [6] deals with T3, Cannabinoid receptor 2. Put plainly: Agonist activity at human CB2 receptor expressed in CHO cell membranes after 90 mins by [35S]GTPgammaS binding assay. Type of test: functional. The essentials: (§2)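 Membranes (5 µg) of hCB2-expressing cells in 50 mM Tris-HCl, 3 mM MgCl₂, 0.2 mM EDTA, 100 mM NaCl, 0.5% fatty acid-free BSA, pH 7.4, with 10 µM GDP and 0.1 nM [³⁵S]GTPγS. Kept on ice, started by vehicle or compound, 90 min at 30 °C. Nonspecific binding with 10 µM GTPγS. Filtered on GF/B, radioactivity counted. At least three experiments in triplicate, mean ± SD.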

Test [7] deals with T3, Cannabinoid receptor 2. In words: Agonist activity at human CB2 receptor expressed in CHO cell membranes after 90 mins by [35S]GTPgammaS binding assay relative to control. It is filed as functional. Summed up: as §2
The target of test [8] is T4, Fatty-acid amide hydrolase 1 (Homo sapiens, UniProt O00519).
T4 sequence (O00519 whole entry): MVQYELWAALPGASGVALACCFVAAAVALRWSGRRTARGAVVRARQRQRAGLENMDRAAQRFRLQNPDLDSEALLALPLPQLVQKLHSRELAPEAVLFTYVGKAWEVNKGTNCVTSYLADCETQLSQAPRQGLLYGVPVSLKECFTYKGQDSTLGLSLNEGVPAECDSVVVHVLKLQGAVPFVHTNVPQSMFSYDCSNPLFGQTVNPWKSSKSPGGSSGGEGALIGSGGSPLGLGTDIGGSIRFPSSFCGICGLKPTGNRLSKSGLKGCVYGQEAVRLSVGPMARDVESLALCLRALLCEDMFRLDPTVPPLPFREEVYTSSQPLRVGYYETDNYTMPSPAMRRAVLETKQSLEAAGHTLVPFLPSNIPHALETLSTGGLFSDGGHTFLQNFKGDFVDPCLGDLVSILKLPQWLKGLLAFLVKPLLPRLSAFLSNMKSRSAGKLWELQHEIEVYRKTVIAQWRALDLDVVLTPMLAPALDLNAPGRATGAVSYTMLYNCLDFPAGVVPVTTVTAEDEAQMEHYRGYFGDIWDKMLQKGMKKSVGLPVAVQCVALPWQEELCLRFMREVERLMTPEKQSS
Put plainly: Inhibition of FAAH in human U937 cells using AEA containing [ethanolamine-1-3H]AEA as substrate preincubated for 30 mins followed by substrate addition and measured after 15 mins by liquid scintillation spectroscopic method. Type of test: cell-based. The essentials: as §1

Test [9] addresses T5, Monoacylglycerol lipase ABHD6 (Homo sapiens, UniProt Q9BV23).
T5 sequence (Q9BV23 whole entry): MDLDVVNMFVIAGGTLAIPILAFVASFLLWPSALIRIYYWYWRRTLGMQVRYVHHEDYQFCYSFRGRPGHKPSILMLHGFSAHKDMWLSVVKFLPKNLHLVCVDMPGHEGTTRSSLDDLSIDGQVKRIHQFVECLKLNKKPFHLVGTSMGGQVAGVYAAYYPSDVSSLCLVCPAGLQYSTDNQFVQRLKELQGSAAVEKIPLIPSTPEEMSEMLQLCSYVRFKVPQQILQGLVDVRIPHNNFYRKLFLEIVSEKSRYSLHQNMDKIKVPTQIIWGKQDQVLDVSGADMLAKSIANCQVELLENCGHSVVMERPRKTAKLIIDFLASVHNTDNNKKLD
Put plainly: Inhibition of human ABHD6 expressed in HEK293 cells using 2-OG as substrate preincubated for 30 mins followed by substrate addition and measured after 5 mins by liquid scintillation spectroscopic method. Type of test: cell-based. The essentials:
(§3)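 Homogenate (40 µg) of HEK293 cells stably transfected with hABHD6 or hABHD12, compound preincubated 30 min at 37 °C in […], 0.1% BSA, pH 7.6. DMSO vehicle; WWL70 10 µM or THL 20 µM as positive controls. 10 µM 2-OG added for 5 min at 37 °C, stopped with CHCl₃:MeOH. Aqueous phase counted; no-enzyme blanks and non-transfected HEK293 hydrolysis subtracted.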

In test [10] the target is T6, Lysophosphatidylserine lipase ABHD12 (Homo sapiens, UniProt Q8N2K0).
T6 sequence (Q8N2K0 whole entry): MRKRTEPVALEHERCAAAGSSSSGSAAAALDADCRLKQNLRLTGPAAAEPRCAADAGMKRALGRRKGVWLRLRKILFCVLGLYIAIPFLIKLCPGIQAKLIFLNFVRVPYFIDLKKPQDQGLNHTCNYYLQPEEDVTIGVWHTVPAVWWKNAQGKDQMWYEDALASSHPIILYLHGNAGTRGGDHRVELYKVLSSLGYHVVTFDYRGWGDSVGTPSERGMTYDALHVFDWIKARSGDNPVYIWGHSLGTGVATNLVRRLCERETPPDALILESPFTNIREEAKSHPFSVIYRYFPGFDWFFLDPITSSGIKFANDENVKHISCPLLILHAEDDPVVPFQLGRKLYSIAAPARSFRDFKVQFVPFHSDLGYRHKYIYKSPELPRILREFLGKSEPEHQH
In words: Inhibition of human ABHD12 expressed in HEK293 cells using 2-OG as substrate preincubated for 30 mins followed by substrate addition and measured after 5 mins by liquid scintillation spectroscopic method. It is filed as cell-based. The essentials:
as §3

The test system of test [11] is U-937. In words: Inhibition of [ethanolamine-1-3H]AEA/unlabeled AEA uptake in human U937 cells preincubated for 15 mins followed by [ethanolamine-1-3H]AEA/unlabeled AEA addition and measured after 15 mins by scintillation counting method. Type of test: functional, cell-based. The essentials: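 Intact U937 cells (0.5x10⁶ per sample) in RPMI, preincubated with compound for 15 min at 37 °C. Then 1 nM [ethanolamine-1-³H]AEA plus unlabeled AEA (final 100 nM) added for 15 min. Stopped by rapid filtration and ice-cold PBS/1% BSA washes, radioactivity counted. At least three experiments in triplicate, mean ± SD.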

The subject of test [12] is U-937. Put plainly: Cytotoxicity against human U937 cells assessed as decrease in cell viability at 0.6 to 40 uM after 48 hrs by MTT assay. Type of test: functional, cell-based. The essentials: (§4)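 U251MG (EMEM, 10% FBS) or U937 (RPMI 1640, 10% FBS) cells plated at 4x10³/well for 24h, then exposed to compounds (0–40 µM) for 48 h at 37°C. MTT reduction, formazan read at 595 nm. Viability as % of untreated control. Five independent experiments in triplicate, mean ± SD, ANOVA with Bonferroni.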
In general terms: Tetrazolium dyes change colour on reduction, which living cells bring about.

The subject of test [13] is U-251. In words: Cytotoxicity against human U251MG cells assessed as decrease in cell viability at 0.6 to 40 uM after 48 hrs by MTT assay. Type of test: functional, cell-based. Summed up: as §4

Each structure is given as a SMILES string. Calls of active or inactive are those of the source. The calls are words filed in the database; no cut-off is given here.

Usually IC50 stands for the concentration at which inhibition is half-maximal. Usually Ki stands for the equilibrium dissociation constant of an inhibitor or competing ligand from its target. A high value points to weaker binding. Broadly, the EC50 is the concentration that produces a half-maximal response. Lower therefore signals a more potent agent. For orientation: Emax means the maximal effect, on the per cent scale that the assay sets.

T3 sequence (P34972 whole entry): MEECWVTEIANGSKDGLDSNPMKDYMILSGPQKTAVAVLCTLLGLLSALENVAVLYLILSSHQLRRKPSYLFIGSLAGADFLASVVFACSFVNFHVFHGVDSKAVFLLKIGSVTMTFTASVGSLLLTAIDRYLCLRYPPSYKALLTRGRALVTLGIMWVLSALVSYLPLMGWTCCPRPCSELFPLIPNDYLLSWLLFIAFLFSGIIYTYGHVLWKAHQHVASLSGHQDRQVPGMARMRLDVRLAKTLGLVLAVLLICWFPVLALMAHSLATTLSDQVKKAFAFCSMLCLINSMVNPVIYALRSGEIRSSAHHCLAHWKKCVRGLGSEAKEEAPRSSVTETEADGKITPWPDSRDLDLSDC
T2 sequence (P21554 whole entry): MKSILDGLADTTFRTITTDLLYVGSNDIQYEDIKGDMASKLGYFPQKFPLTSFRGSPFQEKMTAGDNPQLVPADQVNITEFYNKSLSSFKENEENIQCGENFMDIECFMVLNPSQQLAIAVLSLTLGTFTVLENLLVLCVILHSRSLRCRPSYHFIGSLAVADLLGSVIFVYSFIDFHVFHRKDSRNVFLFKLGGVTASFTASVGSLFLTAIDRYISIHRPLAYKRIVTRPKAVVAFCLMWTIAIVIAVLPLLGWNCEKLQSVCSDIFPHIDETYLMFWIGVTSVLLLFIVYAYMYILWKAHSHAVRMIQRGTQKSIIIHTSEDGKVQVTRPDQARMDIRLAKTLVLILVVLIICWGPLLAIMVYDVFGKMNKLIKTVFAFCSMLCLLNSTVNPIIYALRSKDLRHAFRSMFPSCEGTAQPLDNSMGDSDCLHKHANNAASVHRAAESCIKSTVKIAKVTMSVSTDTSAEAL

`Cc1ccn(Cc2ccc(F)cc2)c(=O)c1C(=O)NC1CCCCCC1`: the IC50 is over 10000 nM in test [1]; 8800 nM in test [8]; over 10000 nM in [9]; over 10000 nM in [10]; 1800 nM in test [11]. Besides, the values for the Ki in test [2] and in test [3] were 11.7 nM and 5.9 nM, respectively. Also, the Ratio Ki in test [4] was 2 to 54. Also, the figures for the EC50 in test [5] and in [6] were 69 nM and 1.9 nM, respectively. Besides, the Emax in test [7] turned out to be 128%. The result in test [12] was Active. Moreover, the result in test [13] was inactive.

The values are drawn from ChEMBL document CHEMBL4152271, “Polypharmacological profile of 1,2-dihydro-2-oxo-pyridine-3-carboxamides in the endocannabinoid system” (Eur J Med Chem, 2018).
